This is a sample that favours compounds with a hit; in the whole collection about 4% have one here.
FAK inh: FAK (human) kinase inhibition; 97,000 tested, 0.84% active; inhibition, %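 (tested at 7 µM)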; AID 727; biochemical FAK kinase activity assay; in the data active = inhibition above about 19%;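 note: 0% = DMSO and 100% = reference compound high control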
Smad3 FoxH1 inh: blocks human Smad3 binding to FoxH1 peptide | P84022 | TR-FRET Smad3/Dy647-FoxH1 peptide binding, europium anti-His | inhibition, % at 25 µM | 88,000 tested, 0.29% active | AID 630;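 active = compounds that reduce the energy-transfer binding signal between the protein and its labelled peptide by more than half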;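 note: 0% = Smad3 plus labelled peptide maximal FRET and 100% = peptide-only background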
Rev-RRE block: disrupts HIV-1 Rev binding to RRE RNA. Rev peptide-RRE RNA binding, FRET. inhibition, % at 8 µM. 97,000 tested, 0.79% active. AID 704;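 active = inhibition above the screen-wide mean plus 3 SD, cut at about 35% in these data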;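 note: 0% = median DMSO wells and 100% = median Neomycin B control wells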
Target sequence (P05866 whole entry, looked up): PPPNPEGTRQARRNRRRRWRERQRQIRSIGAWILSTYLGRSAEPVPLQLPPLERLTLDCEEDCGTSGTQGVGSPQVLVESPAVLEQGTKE
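Assay system: Rev peptide and RRE RNA, both fluorescently labelled; times: 5 min preincubation and 15 min binding, 25 °C; detection: FRET, ex 480 nm, em 540 and 671 nm; read-out basis: % inhibition from 671/540 nm acceptor-to-donor ratio, scaled between controls; benchmarks: DMSO low control, neomycin B high control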
ERa coact inh: ER-alpha (human) coactivator binding inhibition. inhibition, % at 25.6 µM. 86,000 tested, 1.7% active. P03372. TR-FRET ER-alpha LBD / SRC-1 peptide, estradiol-bound; in the data active = inhibition above about 50%;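 note: 0% = receptor plus peptide control and 100% = peptide only without receptor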
ERb SRC1 inh: blocks coactivator binding to human estrogen receptor beta | AID 633 | TR-FRET ER-beta LBD / SRC1-Cy5 peptide binding; receptor agonist-loaded with 1 µM estradiol | inhibition, % at 25.6 µM | 86,000 tested, 1.3% active;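 active = compounds whose percent inhibition of the receptor-coactivator binding signal exceeds about 50% in the single-dose screen, limit read from the data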;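 note: 0% = receptor plus peptide wells without compound and 100% = peptide-only wells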
Target sequence (Q92731 whole entry, looked up, the tested form may be a part): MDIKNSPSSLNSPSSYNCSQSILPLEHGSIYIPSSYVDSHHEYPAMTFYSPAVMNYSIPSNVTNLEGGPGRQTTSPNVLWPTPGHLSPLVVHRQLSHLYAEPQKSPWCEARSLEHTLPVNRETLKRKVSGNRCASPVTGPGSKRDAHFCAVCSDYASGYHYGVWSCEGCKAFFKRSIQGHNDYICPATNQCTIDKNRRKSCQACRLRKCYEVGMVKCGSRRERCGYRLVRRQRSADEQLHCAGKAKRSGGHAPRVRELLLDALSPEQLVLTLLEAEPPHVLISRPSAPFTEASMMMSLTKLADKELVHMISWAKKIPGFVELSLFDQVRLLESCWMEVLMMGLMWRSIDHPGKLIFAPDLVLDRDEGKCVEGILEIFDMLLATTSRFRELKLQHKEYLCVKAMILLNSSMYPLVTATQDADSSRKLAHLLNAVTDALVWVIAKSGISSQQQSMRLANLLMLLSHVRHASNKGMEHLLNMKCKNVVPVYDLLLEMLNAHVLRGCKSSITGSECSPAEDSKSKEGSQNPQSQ
ERa coact pot: ER-alpha (human) coactivator binding potentiation | coactivator binding (% of control), % at 25.6 µM | 86,000 tested, 1.3% active | P03372 | AID 639 | TR-FRET ERalpha-LBD/SRC-Cy5 coactivator binding, 2 h; 100 = basal binding, no effect; in the data active = activity above about 200%;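 note: binding measured in presence of low estradiol as agonist stimulus; 0% = peptide alone without receptor and 100% = receptor with peptide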
The depositor's hits bear a star; / = no result shown; [ ] = remark or other dose.

SMILES	FAK inh	Smad3 FoxH1 inh	Rev-RRE block	ERa coact inh	ERb SRC1 inh	ERa coact pot
Cc1nc2cc(-c3ccsc3-n3c(C)ccc3C)[nH]n2c(=O)c1Cl	-2.3	-1.0	8.7	59.2*	64.3*	97.9
CCC(CC)C(=O)NCc1ccc2c(c1)cc(C)n2C	2.1	/	0.9	/	/	/
C=C(C)c1cccc(C(C)(C)NC(=O)N2CCCC2)c1	-0.2	-3.5	-5.8	-11.3	-5.5	100.4
Cc1cccc2sc(NC(=O)C3CCCO3)nc12 (stereo not given)	-1.2	3.4	3.8	-8.6	-6.8	113.1
CCCCOc1ccc(NC(=O)C2CC=CCC2C(=O)O)cc1 (stereo not given)	2.3	-1.5	3.9	3.2	2.8	106.4
COc1cc(-c2noc(-c3cccc(Cl)c3)n2)cc(OC)c1OC	1.3	-3.0	10.7	4.8	15.8	233.0*
Cc1ccnc(N2C(=O)c3cccc4c([N+](=O)[O-])ccc(c34)C2=O)c1	2.3	/	45.0*	/	/	/
O=C(O)C(Cc1cccs1)C(=O)O	/	9.9	/	/	/	/
Cn1c(SCc2cc(=O)n3cc(Br)ccc3n2)nnc1C1COc2ccccc2O1 (stereo not given)	-6.4	-3.4	-10.9	68.2*	49.3	65.3
COc1cc(C(=O)Nc2cccc(-c3nc4cc(C)ccc4o3)c2C)cc(OC)c1OC	-2.3	17.4	0.3	26.3	32.4	96.9
Oc1ccc(Cc2nccc3cc(O)c(O)cc23)cc1O	/	89.0*	/	/	/	/
O=c1[nH]c(=S)c2[nH]c(=O)n(-c3ccccc3)c2[nH]1	/	39.7	/	/	/	/
Cc1ccc2nc(-c3cccc(NC(=O)c4ccc5c(c4)OCCO5)c3)oc2c1	4.4	10.0	2.6	68.0*[fluorescence artefact?]	42.4	102.4
CCOc1ccc2noc3c2c1C(=O)c1ccccc1-3	15.6	/	132.8*[fluorescence artefact?]	/	/	/
CN(C)CCNc1ccccn1	/	-10.7	/	/	/	/
CC(CCc1nc2ccccc2s1)(c1ccc(O)cc1)c1ccc(O)cc1	/	0.2	/	/	/	/
CCSc1nnc(NC(=O)COc2ccc3ccccc3c2)s1	0.0	5.7	6.1	20.8	10.6	259.2*[fluorescence artefact?]
COc1ccc2c(c1)CC/C(=C\c1ccc(OC)c(Cn3nc(C)cc3C)c1)C2=O	5.0	-0.3	-0.3	51.7*	26.4	105.7
Cc1nn(C)cc1CN(C)C(=O)c1nn2c(c1Cl)NC(c1cccs1)CC2C(F)(F)F (stereo not given)	-0.7	0.9	1.5	-9.1	-11.0	125.6
COc1ccc(-c2ccc(C#N)c(SCC(=O)OCc3ccccc3)n2)cc1OC	-2.4	14.3	8.7	-1.2	43.4	205.6*[fluorescence artefact?]
CCc1ccc(-c2nc(C(N)=O)c3[nH]c(=O)n(-c4ccccc4OC)c3n2)cc1	-2.0	-9.1	0.4	19.7	12.0	300.2*[fluorescence artefact?]
Cc1csc(NC(=O)C2COc3ccccc3O2)n1 (stereo not given)	2.0	-5.5	8.5	-9.2	1.4	98.9
O=C(O)CSc1nnc(-c2cccs2)n1-c1ccc(Cl)cc1	-2.4	-0.9	6.3	22.0	2.8	99.4
Cn1c(=O)c2c(nc(NCc3ccccc3)n2CC(=O)NCc2ccccc2)n(C)c1=O	-5.3	/	4.7	/	/	/
Cc1ccc2nc(N/N=C/c3cccc(C)n3)cc(C)c2c1	/	10.8	/	/	/	/
SMILES	FAK inh	Smad3 FoxH1 inh	Rev-RRE block	ERa coact inh	ERb SRC1 inh	ERa coact pot
O=C(CSc1nc2cc(Cl)ccc2s1)NC(=O)NCc1ccco1	/	0.2	/	56.7*	42.7	76.9
c1ccc(-c2nc(N3CCN(c4ccccc4)CC3)nc(-n3ccnc3)n2)cc1	3.6	2.8	-3.3	82.7*[fluorescence artefact?]	28.8	185.4
O=[N+]([O-])c1ccc(N2N=C(c3ccco3)CC2c2ccccc2)cc1 (stereo not given)	0.0	/	75.7*[fluorescence artefact?]	/	/	/
O=C(N/N=C/c1ccc([N+](=O)[O-])s1)c1cccc(Br)c1	21.1*	11.1	-9.0	76.1*[fluorescence artefact?]	4.6	62.2
COc1cc(NC(=O)c2cc3c(C)nc4ccccc4c3o2)cc(OC)c1OC	-1.4	-4.2	-2.3	-0.6	-14.1	113.3
c1cc(CSc2ncnc3nc[nH]c23)ccn1	/	-0.8	/	/	/	/
CC(C)=N[C@H](C(=O)O)C(C)(C)S	/	19.9	/	/	/	/
N#Cc1c(NC(=O)c2ccncc2)sc2c1CCC2	1.7	4.4	7.9	90.8*[fluorescence artefact?]	90.9*[fluorescence artefact?]	10.4
O=c1c(/C=C(\O)c2ccc(F)cc2)nc2ccccc2n1-c1ccccc1	1.3	14.3	127.2*[fluorescence artefact?]	16.5	7.5	100.1
CCOC(=O)C1=C(C)N=C2SC(C)C(=O)N2C1/C=C/c1ccccc1OC (stereo not given)	-2.2	/	10.9	/	/	/
c1ccc(C2(Cn3ccc4ccccc43)OCCO2)cc1	-2.9	2.3	3.3	98.6*[fluorescence artefact?]	-6.0	136.9
O=C(CSc1nnc(-c2cccs2)n1-c1ccccc1)Nc1ccccc1	-150.1	-218.1	0.9	-31.1	11.5	969.5*[fluorescence artefact?]
Cc1cc(C)c(S(=O)(=O)N2CCCCC2)c(C)c1N(C)S(=O)(=O)c1ccccc1	1.6	/	13.5	/	/	/
O=C(O)c1cc(N=Nc2ccc([N+](=O)[O-])cc2)ccc1O	/	8.4	/	/	/	/
N/C(Cc1ccc([N+](=O)[O-])cc1)=N\OC(=O)c1ccc2ccccc2c1	1.4	1.8	6.6	50.2*	19.7	119.5
O=C1c2ccccc2-c2onc3ccc(NCc4ccco4)c1c23	/	-13.3	/	11.4	28.6	22.6
CSc1nc2ccc3nc(NC(=O)C4COc5ccccc5O4)sc3c2s1 (stereo not given)	4.2	12.8	-1.7	18.2	11.8	209.2*[fluorescence artefact?]
O=S(=O)(c1cccc(-c2csc(-c3ccccc3)n2)c1)N1CCOCC1	12.5	3.0	1.3	-4.0	2.1	272.4*
CSc1ccccc1C(=O)Nc1nccs1	0.4	14.3	0.1	75.6*[fluorescence artefact?]	-0.9	121.4
Cn1c(=O)cc(SCC(=O)Nc2cccnc2)c2ccccc21	-5.3	13.3	-2.5	5.2	-10.0	263.9*[fluorescence artefact?]
Cc1ccc(-n2nc3cc(C)c(N)cc3n2)cc1	-0.7	35.0	-0.6	24.1	24.2	46.9

High-throughput results from PubChem BioAssay.
